Experimental data as given in ChEMBL document CHEMBL2384933, “Vitexin inhibits inflammatory pain in mice by targeting TRPV1, oxidative stress, and cytokines” (J Nat Prod, 2013).

Experiments:
Set-up in all cases: dose 2.5 mg/kg, route intraperitoneal
Conditions in all cases: in vivo, 168 h
[1] = system: Mus musculus; experiment: Toxicity in Swiss mouse assessed as increase in myeloperoxidase activity in stomach at 2.5 mg/kg, ip for 7 days by spectrophotometric analysis; assay type: organism-based
In short: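 Same daily ip dosing for 7 days. Stomach was homogenized in 50 mM K2PO4 pH 6.0 with 0.5% HTAB and spun at 16100g for 2 min. Supernatant was mixed with 50 mM phosphate pH 6.0 containing 0.167 mg/mL o-dianisidine and 0.015% H2O2, then read at 450 nm three times within 1 min. Values came from a neutrophil standard curve, as neutrophils ×10^4/mg tissue.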

[2] = system: Mus musculus; experiment: Hepatotoxicity in Swiss mouse assessed as increase in plasma ALT level at 2.5 mg/kg, ip for 7 days; assay type: toxicity, organism-based
In short: (§1)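 Mice dosed ip once daily for 7 days; the vehicle was saline or Tris/HCl buffer pH 8.0, with the vehicle data pooled. Plasma AST and ALT were measured with a diagnostic kit as markers of hepatotoxicity.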

[3] = system: Mus musculus; experiment: Hepatotoxicity in Swiss mouse assessed as increase in plasma AST level at 2.5 mg/kg, ip for 7 days; assay type: toxicity, organism-based; in short: as §1

Measured: Activity

COc1ccc2c(c1)c(CC(=O)O)c(C)n2C(=O)c1ccc(Cl)cc1 [INDOMETHACIN]
Toxic: all assays above
